We go through 67 compounds from PubChem BioAssay AID651740 (Broad Institute, 2012).

Screen size: about 5,600 compounds; about 1,200 (21%) were called active. Inconclusive results (about 3%) are left out.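 How the source made its calls: active means mean inhibition above about 95%, with at least 55% of replicates also reaching it (limit read from the data); inconclusive means meets just one of the two conditions; inactive means meets neither condition.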 These entries were drawn from the full list.

In general, inhibition refers to the drop in the measured response relative to a control, in per cent.

A short description of this experiment: inhibitors of intracellular T. cruzi replication, confirmation, NIH3T3 host cells, beta-gal parasites, cherry-pick, set 2 (AID 651740).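 Further: plate controls were neutral control median for no effect and positive control median for full effect.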 The conditions noted are these: T. cruzi beta-gal in NIH3T3, GalScreen luminescence, 90 h; at 2.09 µM; stronger effect = higher value. The method in brief:
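Compound – single point, 100 nL in DMSO · Material – NIH/3T3 host cells with beta-gal T. cruzi Tulahuen C4 · Medium – DMEM plus 2% fetal bovine serum, 1% PSG · Technique – GalScreen lysis and luminescent beta-gal signal · Timing – ≥90 h co-culture with compound, 60 min detection reagent · Also added – 5000 trypomastigotes per well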
Take `O=C(C1CCCC1)N1CCCCN2[C@@H](CO)[C@H](c3ccc(-c4cccc(F)c4)cc3)[C@@H]2C1`: the inhibition was 78.2% (inactive).
For the compound `C[C@@H]1CN([C@H](C)CO)S(=O)(=O)c2ccc(C#CC3CCCC3)cc2O[C@@H]1CN(C)C(=O)Cc1ccncc1`, the inhibition was 66.3% (inactive).
For `O=C(Nc1cc(Cl)cc(Cl)c1)N[C@H]1CC[C@@H](CCNS(=O)(=O)c2cccc(F)c2)O[C@H]1CO`, the inhibition was 2.51% (inactive).
With `Cc1cc(C(=O)Nc2cccc3c2O[C@@H](CN(C)Cc2ccc(C(=O)Nc4ccccc4N)cc2)[C@H](C)CN([C@@H](C)CO)C3=O)n(C)n1`, the inhibition is 63.4% (inactive).
Consider `CC(C)C#Cc1ccc([C@H]2[C@H](CO)N3CCCCN(C(=O)NC(C)C)C[C@@H]23)cc1`, for which the inhibition is -8.04% (inactive).
On to `Cc1cccc(-c2ccc([C@@H]3[C@H](CO)N4CCCCN(C(=O)c5ccc6c(c5)OCO6)C[C@@H]34)cc2)c1`, for which the inhibition was 66.9% (inactive).
With `CCC(=O)N1CCCCN2[C@H](C1)[C@@H](c1ccc(-c3ccc(F)cc3)cc1)[C@@H]2CO`, the inhibition is -6.94% (inactive).
As to `C[C@H](CO)N1C[C@H](C)[C@@H](CN(C)Cc2ccncc2)Oc2cc(Br)ccc2S1(=O)=O`, the inhibition was 92.7% (inactive).
The same measure for `CCCC#Cc1ccc2c(c1)O[C@@H](CN(C)C(=O)c1ccccc1F)[C@H](C)CN([C@H](C)CO)S2(=O)=O`: 19.4% (inactive).
As for `C[C@H]1CN([C@@H](C)CO)C(=O)c2cc(C#CC3CCCCC3)cnc2O[C@H]1CN(C)S(=O)(=O)c1ccccc1`, the inhibition was 77% (inactive).
`N#Cc1cccc(-c2ccc([C@H]3[C@H](CO)N4CCCCN(C(=O)Nc5cccc(F)c5)C[C@@H]34)cc2)c1`: the inhibition was 87.9% (inactive).
Regarding `CCC(=O)N1CC[C@@H]2[C@@H](CO)N(C)c3ccc(-c4ccc(F)cc4)cc3[C@@H]21`, the inhibition is 79.1% (inactive).
For the compound `C[C@H](CO)N1C[C@H](C)[C@@H](CN(C)Cc2ccc(C(=O)Nc3ccccc3N)cc2)Oc2c(NC(=O)c3ccc(-c4nccs4)cc3)cccc2C1=O`, the inhibition is 60.5% (inactive).
The same measure for `C[C@@H]1CN([C@H](C)CO)C(=O)c2cccc(NC(=O)c3cnccn3)c2O[C@@H]1CN(C)Cc1ccc(C(=O)Nc2ccccc2N)cc1`: 82.4% (inactive).
Regarding `C[C@@H]1CN([C@H](C)CO)S(=O)(=O)c2ccc(C3=CCCC3)cc2O[C@H]1CN(C)Cc1ccccc1F`, the inhibition is 73.8% (inactive).
`C[C@@H]1CCCCO[C@H](CN(C)C(=O)Nc2cccc3ccccc23)[C@H](C)CN([C@H](C)CO)C(=O)c2cc(NS(=O)(=O)c3cccs3)ccc2O1`: the inhibition was 52.6% (inactive).
As to `C[C@H](CO)N1C[C@H](C)[C@@H](CN(C)C(=O)Nc2cc(F)ccc2F)Oc2cc(C#CC3CC3)ccc2S1(=O)=O`, the inhibition was 51.9% (inactive).
The same measure for `O=C(c1cccc(F)c1)N1CCCCN2[C@H](CO)[C@H](c3ccc(-c4ccncc4)cc3)[C@H]2C1`: 82% (inactive); for `COc1ccc(NC(=O)N(C)C[C@@H]2Oc3c(NC(=O)NC4CCCCC4)cccc3C(=O)N([C@@H](C)CO)C[C@@H]2C)cc1`: 23.4% (inactive); for `COc1ccccc1NC(=O)N1CCCCN2[C@H](C1)[C@H](c1ccc(-c3ccccc3)cc1)[C@@H]2CO`: 65% (inactive).
The same measure for `O=S(=O)(c1ccccc1)N1CC[C@@H]2[C@@H](CO)Nc3ccc(C#Cc4cccc(F)c4)cc3[C@@H]21`: 101% (active); for `C[C@@H]1CN([C@@H](C)CO)C(=O)c2cc(NC(=O)Nc3cccc4ccccc34)ccc2O[C@H]1CN(C)Cc1ccc(Cl)c(Cl)c1`: 102% (active); for `C[C@@H]1CN([C@H](C)CO)C(=O)c2cc(NC(=O)Nc3ccc(F)cc3)ccc2O[C@@H](C)CCCCO[C@@H]1CN(C)CC1CCCCC1`: 104% (active).
Then `C[C@H](CO)N1C[C@H](C)[C@H](CN(C)S(=O)(=O)c2ccccc2)Oc2ncc(-c3cccc(C(F)(F)F)c3)cc2C1=O`, with 47.5% (inactive); and `O=C(Nc1cc(F)ccc1F)N1CCCCN2[C@H](CO)[C@@H](c3ccc(-c4cncnc4)cc3)[C@H]2C1`, with 13.7% (inactive); and `COc1ccc(S(=O)(=O)Nc2ccc3c(c2)C(=O)N([C@H](C)CO)C[C@@H](C)[C@@H](CN(C)CC2CCCCC2)OCCCC[C@@H](C)O3)cc1`, with 105% (active).
On to `C[C@H]1CCCCO[C@@H](CN(C)S(=O)(=O)c2cccs2)[C@@H](C)CN([C@@H](C)CO)C(=O)c2cc(NS(=O)(=O)c3ccc(Cl)cc3)ccc2O1`, for which the inhibition is 71% (inactive).
For the compound `CCS(=O)(=O)N1CCCCN2[C@@H](CO)[C@@H](c3ccc(-c4ccccc4)cc3)[C@@H]2C1`, the inhibition is 27.5% (inactive).
With `Cc1noc(C)c1S(=O)(=O)Nc1ccc2c(c1)C(=O)N([C@@H](C)CO)C[C@H](C)[C@@H](CN(C)C(=O)Nc1cccc3ccccc13)OCCCC[C@H](C)O2`, the inhibition is 42.4% (inactive).
Then `C[C@H]1CN([C@@H](C)CO)S(=O)(=O)c2ccc(C#CC3CCCC3)cc2O[C@H]1CN(C)C(=O)Cc1ccncc1`, with 79.4% (inactive); and `CCCC#Cc1ccc([C@H]2[C@H](CO)N3CCCCN(C(=O)c4ccc5c(c4)OCO5)C[C@@H]23)cc1`, with 42.1% (inactive).
Regarding `Cc1ccc(S(=O)(=O)Nc2ccc3c(c2)C(=O)N([C@H](C)CO)C[C@H](C)[C@H](CN(C)Cc2ccc(Cl)c(Cl)c2)O3)cc1`, the inhibition is 74% (inactive).
In the case of `O=C(C1CC1)N1CCCCN2[C@H](CO)[C@H](c3ccc(-c4cccc(F)c4)cc3)[C@H]2C1`, the inhibition was 67% (inactive).
Then `C[C@@H]1CN([C@@H](C)CO)C(=O)c2cc(NC(=O)Cc3ccccc3)ccc2O[C@@H]1CN(C)Cc1ccc(Oc2ccccc2)cc1`, with 94.9% (inactive); and `CC(C)CC#Cc1ccc2c(c1)O[C@H](CN(C)S(=O)(=O)c1cccc(F)c1)[C@@H](C)CN([C@@H](C)CO)S2(=O)=O`, with 110% (active).
`O=C(Cc1ccccc1)N1CC[C@H]2[C@H](CO)Nc3ccc(-c4ccccc4F)cc3[C@H]21`: the inhibition was 64.2% (inactive).
The same measure for `C[C@@H]1CN([C@H](C)CO)S(=O)(=O)c2ccc(C#CC3CCCC3)cc2O[C@@H]1CN(C)Cc1cccnc1`: 60.2% (inactive); for `C[C@@H]1CCCCO[C@@H](CN(C)S(=O)(=O)c2ccc(Cl)cc2)[C@H](C)CN([C@@H](C)CO)C(=O)c2cc(NC(=O)Cc3ccccc3)ccc2O1`: 80.6% (inactive); for `O=C(c1ccccn1)N1CC[C@@H]2[C@H]1c1cc(-c3ccccc3)ccc1N[C@@H]2CO`: 110% (active).
Take `CN1C(=O)c2cc(NC(=O)Nc3ccccc3F)ccc2OC[C@H]2O[C@H](CC(=O)NCc3ccc(-c4ccccc4)cc3)CC[C@H]21`: the inhibition was 104% (active).
As to `C[C@@H]1CCCCO[C@H](CN(C)C(=O)CCC(F)(F)F)[C@H](C)CN([C@H](C)CO)C(=O)c2cc(NS(C)(=O)=O)ccc2O1`, the inhibition is 7.29% (inactive).
Then `O=C(C[C@@H]1C[C@H]2c3cc(NC(=O)C4CCC4)ccc3O[C@H]2[C@@H](CO)O1)NCc1ccc2c(c1)OCO2`, with -16.2% (inactive); and `CN(C)CC#Cc1ccc([C@H]2[C@H]3CN(S(=O)(=O)c4ccccc4F)CCCCN3[C@H]2CO)cc1`, with 8.03% (inactive); and `C[C@@H]1CN([C@H](C)CO)S(=O)(=O)c2ccc(-c3cccc(F)c3)cc2O[C@H]1CN(C)S(=O)(=O)c1ccc(F)cc1`, with 74.9% (inactive).
Consider `O=C(CN1CCOCC1)N1CCCCN2[C@H](CO)[C@H](c3ccc(-c4ccccc4)cc3)[C@@H]2C1`, for which the inhibition was 49.3% (inactive).
As to `C[C@@H](O)C#Cc1ccc([C@@H]2[C@H](CO)N3CCCCN(S(=O)(=O)c4ccccc4)C[C@@H]23)cc1`, the inhibition was 12% (inactive).
Consider `Cc1ccc(-c2ccc([C@H]3[C@H](CO)N4CCCCN(Cc5cncnc5)C[C@@H]34)cc2)cc1`, for which the inhibition was 50.8% (inactive).
`O=C(c1cccc(F)c1)N1CC[C@@H]2[C@@H](CO)Nc3ccc(C#Cc4cccc(F)c4)cc3[C@@H]21`: the inhibition was 106% (active).
As to `C[C@H]1CCCCO[C@H](CN(C)Cc2ccccc2)[C@@H](C)CN([C@@H](C)CO)C(=O)c2cc(NC(=O)c3ccccc3)ccc2O1`, the inhibition is 68.2% (inactive).
On to `CO[C@H](CN(C)S(=O)(=O)c1ccc(Cl)cc1)[C@@H](C)CN(Cc1ccccc1Cl)[C@H](C)CO`, for which the inhibition is 48.7% (inactive).
The same measure for `C[C@@H]1CN([C@H](C)CO)C(=O)CCCn2nncc2CO[C@@H]1CN(C)Cc1ccc(C(=O)Nc2ccccc2N)cc1`: 59.4% (inactive); for `O=C(NCc1ccccn1)[C@@H]1[C@@H](CO)[C@@H]2Cn3c(ccc(/C=C/c4ccccc4)c3=O)[C@H]1N2CC1CC1`: 22.2% (inactive); for `C[C@H](CO)N1C[C@H](C)[C@@H](CN(C)S(=O)(=O)c2cccc(F)c2)OCc2ccccc2-c2c(n(C)c3ccccc23)C1=O`: 91.4% (inactive).
Take `C[C@H]1CN([C@@H](C)CO)C(=O)CCCn2cc(nn2)CO[C@H]1CN(C)C(=O)c1ccccc1`: the inhibition is -12.4% (inactive).
For `C/C=C/c1ccc([C@H]2[C@@H](CNC(C)C)N(c3nc(CC)cs3)[C@H]2CO)cc1`, the inhibition is 89.5% (inactive).
Regarding `C[C@@H]1CCCCO[C@H](CN(C)S(=O)(=O)c2cccs2)[C@H](C)CN([C@H](C)CO)C(=O)c2cc(NS(=O)(=O)c3ccc(F)cc3)ccc2O1`, the inhibition is 62.8% (inactive).
For `C[C@@H]1CN([C@@H](C)CO)S(=O)(=O)c2ccc(C#Cc3ccc(F)cc3)cc2O[C@H]1CN(C)C(=O)NC1CCCC1`, the inhibition is 81.2% (inactive).
As to `CC(=O)NC[C@@H]1[C@@H](c2ccc(-c3ccccc3F)cc2)[C@@H](CO)N1C(=O)C1CC1`, the inhibition is 14.2% (inactive).
In the case of `Cc1cccc(-c2ccc([C@@H]3[C@@H](CO)N4CCCCN(S(=O)(=O)c5cccs5)C[C@H]34)cc2)c1`, the inhibition was 94.4% (inactive).
`O=C(c1ccc(F)cc1)N1CCCCN2[C@H](C1)[C@@H](c1ccc(C#CC3(O)CCCC3)cc1)[C@@H]2CO`: the inhibition was 2.53% (inactive).
The same measure for `C[C@@H]1CCCCO[C@H](CN(C)S(=O)(=O)c2ccc(Cl)cc2)[C@H](C)CN([C@@H](C)CO)C(=O)c2cc(NS(=O)(=O)c3cccs3)ccc2O1`: 79.2% (inactive); for `Cc1noc(C)c1S(=O)(=O)Nc1ccc2c(c1)C(=O)N([C@@H](C)CO)C[C@@H](C)[C@H](CN(C)S(=O)(=O)c1ccc(Cl)cc1)OCCCC[C@H](C)O2`: 62.5% (inactive).
With `C[C@@H]1CN([C@H](C)CO)S(=O)(=O)c2ccc(C#CCC3CCCC3)cc2O[C@H]1CN(C)C(=O)CC1CC1`, the inhibition is 106% (active).
With `COc1cccc(S(=O)(=O)N2CCCCN3[C@H](CO)[C@H](c4ccc(-c5ccncc5)cc4)[C@H]3C2)c1`, the inhibition was 100% (active).
Then `C[C@@H]1CCCCO[C@@H](CN(C)Cc2ccc(Cl)c(Cl)c2)[C@H](C)CN([C@H](C)CO)C(=O)c2cc(NC(=O)Nc3ccc(F)cc3)ccc2O1`, with 112% (active); and `COc1ccc(C#Cc2cnc3c(c2)C(=O)N([C@@H](C)CO)C[C@H](C)[C@@H](CN(C)C(C)=O)O3)cc1`, with -5.22% (inactive).
`C[C@H](CO)N1C[C@H](C)[C@H](CN(C)C(=O)Nc2ccc3c(c2)OCO3)Oc2ncc(C#Cc3cccc(F)c3)cc2C1=O`: the inhibition was 36.1% (inactive).
